18 compounds from ChEMBL document CHEMBL1148214, “In-vitro cytotoxic activities of the major bromophenols of the red alga Polysiphonia lanosa and some novel synthetic isomers” (J Nat Prod, 2004) can be followed below.

The test system of one test is HCT-116. Briefly: Cytotoxicity against human HCT116 cells after 96 hrs by MTT assay. Format: functional, cell-based. The procedure, abridged: (§1)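 DLD-1 or HCT-116 cells in RPMI 1640 with 10% FCS, seeded at 1 × 10^4 cells mL-1 and incubated overnight at 37 °C, 5% CO2. Continuous 4-day drug exposure, drug in DMSO (max 0.1%), 8 wells per concentration. MTT 0.5 mg mL-1 for 4 h; formazan in DMSO read at 550 nm. IC50 taken as 50% growth inhibition versus control; 5FU positive control; triplicate.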

Test [1] concerns DLD-1. Briefly: Cytotoxicity against human DLD1 cells after 96 hrs by MTT assay. The class given is functional, cell-based. Also on record: unit not given here. Summed up: as §1
Test [2] deals with DLD-1. The experiment in a line: Cell cycle arrest in human DLD1 cells assessed as accumulation at S phase at 5 umol after 72 hrs by flow cytometry. Format: functional. Summed up: (§2)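 DLD-1 cells seeded at 5 × 10^4 cells mL-1 and grown 24 h at 37 °C, then exposed to drug for 72 h. Harvested by trypsinisation, fixed in 70% EtOH, suspended in PBS pH 7.3, RNase-treated and stained with propidium iodide for 30 min at 37 °C. DNA content measured by flow cytometry on 10 000 cells; percentage of cells in each cycle phase calculated.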

For test [3], the system named is DLD-1. Briefly: Cell cycle arrest in human DLD1 cells assessed as accumulation at S phase at 2.5 umol after 72 hrs by flow cytometry. Format: functional. The procedure, abridged:
as §2

Test [4] concerns DLD-1. The experiment in a line: Cytotoxicity against human DLD1 cells at 8 umol after 96 hrs by MTT assay. Format: functional, cell-based. Summed up:
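DLD-1 cells exposed continuously for 4 days to drug at 8 µmol in DMSO-containing medium (max 0.1% DMSO). Survival measured by MTT at 0.5 mg mL-1 for 4 h, formazan read at 550 nm, and expressed as percentage of mean control absorbance.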

Test [5] deals with DLD-1. The experiment in a line: Cell cycle arrest in human DLD1 cells assessed as accumulation at G0/G1 phase at 10 umol after 72 hrs by flow cytometry. The class given is functional. Summed up:
as §2

For test [6], the system named is DLD-1. The experiment in a line: Cytotoxicity against human DLD1 cells after 1 hr by MTT assay. Format: functional, cell-based. The procedure, abridged:
(§3)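 DLD-1 cells seeded at 1 × 10^4 cells mL-1 and incubated overnight at 37 °C, 5% CO2. Drug was in DMSO (max 0.1% final) diluted in medium, 8 wells per concentration. After 1, 3 or 24 h the drug was removed, cells washed twice and grown in fresh medium to 4 days total. MTT at 0.5 mg mL-1 for 4 h; formazan dissolved in DMSO, absorbance read at 550 nm. IC50 determined relative to control survival; triplicate experiments.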

Test [7] relates to DLD-1. Briefly: Cell cycle arrest in human DLD1 cells assessed as accumulation at G0/G1 phase at 2.5 umol after 72 hrs by flow cytometry. Format: functional. Summed up: as §2
Test [8] concerns DLD-1. Briefly: Cell cycle arrest in human DLD1 cells assessed as accumulation at G2/M phase at 2.5 umol after 72 hrs by flow cytometry. The class given is functional. Summed up:
as §2

The subject of test [9] is DLD-1. The experiment in a line: Cytotoxicity against human DLD1 cells after 3 hrs by MTT assay. The class given is functional, cell-based. The procedure, abridged:
as §3

Test [10] concerns DLD-1. Briefly: Cytotoxicity against human DLD1 cells after 24 hrs by MTT assay. The class given is functional, cell-based. Summed up: as §3
The subject of test [11] is DLD-1. Briefly: Cell cycle arrest in human DLD1 cells assessed as accumulation at G2/M phase at 10 umol after 72 hrs by flow cytometry. Format: functional. The procedure, abridged: as §2
In test [12] the test system is DLD-1. The experiment in a line: Cell cycle arrest in human DLD1 cells assessed as accumulation at G2/M phase at 5 umol after 72 hrs by flow cytometry. The class given is functional. The procedure, abridged: as §2
The subject of test [13] is DLD-1. The experiment in a line: Cell cycle arrest in human DLD1 cells assessed as accumulation at S phase at 10 umol after 72 hrs by flow cytometry. The class given is functional. Summed up:
as §2

The test system of test [14] is DLD-1. The experiment in a line: Cell cycle arrest in human DLD1 cells assessed as accumulation at G0/G1 phase at 5 umol after 72 hrs by flow cytometry. Format: functional. The procedure, abridged: as §2

The source made the active and inactive calls. The rule behind the calls is not given here.

For the compound `COCc1cc(Br)c(O)c(O)c1Br`, the IC50 in the test on HCT-116 is 3.48 µmol; in the test on DLD-1 [1] it was 7.27.

The compound `OCc1cc(O)c(O)c(Br)c1` came in with an IC50 in the test with DLD-1 [1] of 51.5.

As to `OCc1cc(Br)c(O)c(O)c1Br`, the IC50 was 21.4 µmol with HCT-116 and 15 with DLD-1 [1].

For the compound `O=Cc1cc(Br)c(O)c(O)c1Br`, the IC50 with DLD-1 [1] was determined as 31.

`O=c1[nH]cc(F)c(=O)[nH]1` [FLUOROURACIL]: the IC50 in the test on HCT-116 came to 4.93 µmol.

For `CCCOCc1cc(O)c(O)c(Br)c1Br`, the IC50 was determined as 1.32 µmol with HCT-116 and 12.4 in the test with DLD-1 [1].

`O=Cc1cc(O)c(O)c(Br)c1` displayed an IC50 with DLD-1 [1] of 27.9.

Consider `OCc1cc(O)c(O)c(Br)c1Br` [LANOSOL], for which the IC50 in the test on HCT-116 was determined as 20.4 µmol.

As for `O=Cc1cc(O)c(O)c(Br)c1Br`, the IC50 with DLD-1 [1] turned out to be 30.9.

`CCCOCc1cc(O)c(O)c(Br)c1` gave an IC50 with DLD-1 [1] of 26.3.

Take `CCOCc1cc(Br)c(O)c(O)c1Br`: the IC50 with HCT-116 was determined as 1.54 µmol; in the test on DLD-1 [1], 7.15.

`COCc1cc(O)c(O)c(Br)c1`: the IC50 with DLD-1 [1] came to 35.3.

In the case of `CCOCc1cc(O)c(O)c(Br)c1Br` [ETHYL LANOSOL], the IC50 in the test with HCT-116 worked out at 2.51 µmol; with DLD-1 [1] it was 13.5.

On to `Oc1c(O)c(Br)c(Br)c(Br)c1Br` [TETRABROMOCATECHOL], for which the IC50 with HCT-116 was 8.75 µmol; in the test with DLD-1 [1], 6.43.

With `CCOCc1cc(O)c(O)c(Br)c1`, in the test on DLD-1 [1], the IC50 is 35.1.

For `CCCOCc1cc(Br)c(O)c(O)c1Br`, the Activity in the test on DLD-1 [2] came to 60.56%; with DLD-1 [3], 42.21%; with DLD-1 [5], 56.4%; in the test on DLD-1 [7], 32.14%; in the test on DLD-1 [8], 25.65%; in the test with DLD-1 [11], 9.95%. The values for the Activity in the test with DLD-1 [12], in the test with DLD-1 [13] and in the test on DLD-1 [14] were 19.79%, 33.65% and 19.65%, respectively. For the same compound, the result in the test on DLD-1 [4] was Active. The IC50 in the test on DLD-1 [6] was 79.76 µmol; in the test on DLD-1 [9] it was 77.98 µmol; in the test with DLD-1 [10], 2.71 µmol; in the test with HCT-116, 0.8 µmol; in the test with DLD-1 [1], 1.72.

Consider `COc1cc(C=O)cc(Br)c1O`, for which, in the test with DLD-1 [1], the IC50 is given as greater than 200.

In the case of `COCc1cc(O)c(O)c(Br)c1Br`, in the test on HCT-116, the IC50 worked out at 14.1 µmol.
